“And” between values parts separate entries of the source, which are not always exact repeats. Equal values may be shown once. The source made the active and inactive calls.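 The calls were made as follows: active = fitted AC50 at or below twice the top valid tested dose for that sample, with falling signal; inconclusive = flat curve with 30 to 70% inhibition, or poor fit; inactive = the rest.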
tested on: not listed separately; test: fluconazole-resistant Candida isolate growth inhibitors – retest at dose, dry powder, set 2, confirmation (AID 623897); conditions: C. albicans CaCi-17 growth, Alamar Blue fluorescence, 48 h; at 26 µM (top of the series)
Outline: (§1)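 Buffer or medium: RPMI 1640, MOPS-buffered, with added uridine and glucose. Incubation: 48 h static growth at 37 °C, then 2 h Alamar Blue. Technique: Alamar Blue fluorescence. Control set: amphotericin B 10 µM as positive control.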

**Q.** Which activity change, negative = inhibition does the source give for `O=C1NC(=S)N(Cc2ccccc2)C12CCCCC2` here?
**A.** The activity change, negative = inhibition was 0.955% (inactive).

**Q.** With `Cc1ccc(N2C(=O)NC(=O)C23CCCCC3)cc1` as the compound, how does the activity change, negative = inhibition read?
**A.** The activity change, negative = inhibition was 5.65% (inactive).

**Q.** With `CCOC(=O)N1C(=O)C2(CCOCC2)N(c2ccc(C)cc2)C1=S` as the compound, how does the activity change, negative = inhibition read?
**A.** Its activity change, negative = inhibition is 0.474% (inactive).

**Q.** Which activity change, negative = inhibition does the source give for `CCCCN1C(=O)C2(CCCCC2)N(c2ccc(C)cc2)C1=S` here?
**A.** The activity change, negative = inhibition was -7.78% (inactive).

**Q.** With `CCOC(=O)N1C(=O)C2(CCCCC2)N(C(C)C)C1=S` as the compound, how does the activity change, negative = inhibition read?
**A.** Its activity change, negative = inhibition is -6.94% (inactive).

**Q.** With `CCCCN1C(=O)N(c2ccc(C)cc2)C2(CCCCC2)C1=O` as the compound, how does the activity change, negative = inhibition read?
**A.** Its activity change, negative = inhibition is 9.41% (inactive).

**Q.** Which activity change, negative = inhibition does the source give for `Cc1ccc(N2CC(=O)NC2=O)cc1` here?
**A.** The activity change, negative = inhibition was -8.61% (inactive).

**Q.** For `CCCc1ccc(N2C(=S)N(C(=O)OCC)C(=O)C23CCCCC3)cc1`, which activity change, negative = inhibition is on record?
**A.** Its activity change, negative = inhibition is -11.5% (inactive).

**Q.** Which activity change, negative = inhibition does the source give for `CCOC(=O)N1C(=O)C2(CCCCC2)NC1=S` here?
**A.** Its activity change, negative = inhibition is -0.208% (inactive).

**Q.** For `Cc1ccc(N2C(=S)N(C(=O)OC(C)C)C(=O)C23CCCCC3)cc1`, which activity change, negative = inhibition is on record?
**A.** The activity change, negative = inhibition was 7.31% (inactive).

**Q.** For `O=C1NC(=S)NC12CCCCC2`, which activity change, negative = inhibition is on record?
**A.** The activity change, negative = inhibition was 2.58% (inactive).

**Q.** Which activity change, negative = inhibition does the source give for `O=C1NC(=S)N(c2ccc(F)cc2)C12CCCCC2` here?
**A.** The activity change, negative = inhibition was -18.2% (inactive).

**Q.** Which activity change, negative = inhibition does the source give for `CCOC(=O)N1C(=S)N(c2ccc(C)cc2)C(=O)C12CCCCC2` here?
**A.** The activity change, negative = inhibition was 3.4% (inactive).

**Q.** For `Cc1ccc(N2C(=S)N(C(=O)Oc3ccccc3)C(=O)C23CCCCC3)cc1`, which activity change, negative = inhibition is on record?
**A.** Its activity change, negative = inhibition is 1.41% (inactive).

**Q.** With `CC(C)N1C(=S)NC(=O)C12CCCCC2` as the compound, how does the activity change, negative = inhibition read?
**A.** Its activity change, negative = inhibition is -18.9% (inactive).

**Q.** For `CCOC(=O)N1C(=O)C(C)(C)N(c2ccc(C)cc2)C1=S`, which activity change, negative = inhibition is on record?
**A.** The activity change, negative = inhibition was 11.1% (inactive).

**Q.** Which activity change, negative = inhibition does the source give for `CCOC(=O)N1C(=O)C2(CCCCC2)N(c2ccc(C(C)C)cc2)C1=S` here?
**A.** Its activity change, negative = inhibition is 8.52% (inactive).

**Q.** Which activity change, negative = inhibition does the source give for `CCCC(=O)N1C(=O)C2(CCCCC2)N(c2ccc(C)cc2)C1=S` here?
**A.** Its activity change, negative = inhibition is 8.69% (inactive).

**Q.** For `Cc1ccc(N2C(=S)NC(=O)C23CCCC3)cc1`, which activity change, negative = inhibition is on record?
**A.** Its activity change, negative = inhibition is 4.84% (inactive).

**Q.** For `Cc1ccc(N2C(=S)N(S(C)(=O)=O)C(=O)C23CCCCC3)cc1`, which activity change, negative = inhibition is on record?
**A.** Its activity change, negative = inhibition is 3.7% (inactive).

**Q.** With `CCOC(=O)N1C(=S)NC(=O)C12CCCCC2` as the compound, how does the activity change, negative = inhibition read?
**A.** The activity change, negative = inhibition was 8.62% (inactive).

**Q.** For `Cc1ccc(N2C(=S)NC(=O)C23CCCCC3)cc1`, which activity change, negative = inhibition is on record?
**A.** Its activity change, negative = inhibition is -4.65% (inactive).

**Q.** For `CCOC(=O)N1C(=S)N(c2ccc(C)cc2)C2(CCCCC2)C1=NCc1ccccc1`, which activity change, negative = inhibition is on record?
**A.** The activity change, negative = inhibition was 5.9% (inactive).

**Q.** Which activity change, negative = inhibition does the source give for `CCOC(=O)N1C(=O)C2(CCC2)N(c2ccc(C)cc2)C1=S` here?
**A.** Its activity change, negative = inhibition is 13.1% (inactive).

**Q.** For `Cc1ccc(N2C(=S)NC(=O)C2(C)C)cc1`, which activity change, negative = inhibition is on record?
**A.** Its activity change, negative = inhibition is 2.64% (inactive).

**Q.** Which activity change, negative = inhibition does the source give for `Cc1ccc(N2C(=O)C3(CCCCC3)NC2=S)cc1` here?
**A.** The activity change, negative = inhibition was 5.29% (inactive).

**Q.** Which activity change, negative = inhibition does the source give for `CCOC(=O)N1C(=O)C2(CCCC2)N(c2ccc(C)cc2)C1=S` here?
**A.** The activity change, negative = inhibition was 1.68% (inactive).

**Q.** With `Cc1ccc(N2C(=O)C(=O)NC2=S)cc1` as the compound, how does the activity change, negative = inhibition read?
**A.** Its activity change, negative = inhibition is 5.65% (inactive).

**Q.** With `Cc1ccc(N2C(=S)N(C(=O)OCc3ccccc3)C(=O)C23CCCCC3)cc1` as the compound, how does the activity change, negative = inhibition read?
**A.** The activity change, negative = inhibition was 5.07% (inactive).

**Q.** With `CCCOC(=O)N1C(=O)C2(CCCCC2)N(c2ccc(C)cc2)C1=S` as the compound, how does the activity change, negative = inhibition read?
**A.** The activity change, negative = inhibition was 17.3% (inactive).

**Q.** Which activity change, negative = inhibition does the source give for `Cc1ccc(N2C(=S)N(C)C(=O)C23CCCCC3)cc1` here?
**A.** The activity change, negative = inhibition was -21% (inactive).

**Q.** Which activity change, negative = inhibition does the source give for `CCOC(=O)N1C(=O)C2(CCCCC2)N(c2ccc(CC)cc2)C1=S` here?
**A.** The activity change, negative = inhibition was -31.8% (inactive).

**Q.** For `Cc1ccc(N2C(=O)N(C)C(=O)C23CCCCC3)cc1`, which activity change, negative = inhibition is on record?
**A.** The activity change, negative = inhibition was 0.531% (inactive).

tested on: C. albicans CaCi-17 growth, Alamar Blue fluorescence, 48 h; test: as above; conditions: not given
Outline: as §1

**Q.** For `CCOC(=O)N1C(=O)C2(CCCCC2)N(c2ccc(F)cc2)C1=S`, which AC50 is on record?
**A.** Its AC50 is 0.946 µM.

**Q.** Which AC50 does the source give for `CCOC(=O)N1C(=O)C2(CCCCC2)N(c2ccc(C(C)(C)C)cc2)C1=S` here?
**A.** The AC50 was > 52 µM (inactive).

**Q.** For `O=C1NC(=S)N(c2ccccc2)C12CCCCC2`, which AC50 is on record?
**A.** Its AC50 is > 52 µM (inactive).

**Q.** For `Cc1ccc(N2C(=S)NC(=O)C23CCC3)cc1`, which AC50 is on record?
**A.** The AC50 was > 52 µM (inactive).

**Q.** For `CCOC(=O)N1C(=O)C2(CCCCC2)N(c2ccc(-c3ccccc3)cc2)C1=S`, which AC50 is on record?
**A.** The AC50 was > 52 µM (inactive).

**Q.** For `CCOC(=O)N1C(=O)C2(CCCCC2)N(c2cccc(C)c2)C1=S`, which AC50 is on record?
**A.** The AC50 was 8.16 µM.

**Q.** With `CCOC(=O)N1C(=O)C2(CCCCC2)N(c2ccc(C(F)(F)F)cc2)C1=S` as the compound, how does the AC50 read?
**A.** The AC50 was 16.2 µM.

**Q.** For `CCOC(=O)N1C(=O)C2(CCCCC2)N(c2ccccc2C)C1=S`, which AC50 is on record?
**A.** Its AC50 is 23.9 µM.

**Q.** For `CCOC(=O)N1C(=O)C2(CCCCC2)N(c2ccccc2)C1=S`, which AC50 is on record?
**A.** Its AC50 is 4.15 µM.

**Q.** Which AC50 does the source give for `CCOC(=O)N1C(=O)C2(CCCCC2)N(c2ccc(C#N)cc2)C1=S` here?
**A.** The AC50 was 1.76 µM.

**Q.** With `Cc1ccc(N2CC(=O)NC2=S)cc1` as the compound, how does the AC50 read?
**A.** Its AC50 is > 52 µM (inactive).

**Q.** Which AC50 does the source give for `CCOC(=O)N1C(=O)N(c2ccc(C)cc2)C2(CCCCC2)C1=O` here?
**A.** The AC50 was > 52 µM (inactive).

**Q.** With `CCOC(=O)N1C(=O)C2(CCCCC2)N(c2ccc(Cl)cc2)C1=S` as the compound, how does the AC50 read?
**A.** The AC50 was 1.37 µM.

**Q.** Which AC50 does the source give for `Cc1ccc(N2C(=S)NC(=O)C23CCOCC3)cc1` here?
**A.** Its AC50 is > 52 µM (inactive).

**Q.** With `COC(=O)N1C(=O)C2(CCCCC2)N(c2ccc(C)cc2)C1=S` as the compound, how does the AC50 read?
**A.** Its AC50 is 17.1 µM.

**Q.** Which AC50 does the source give for `CCOC(=O)N1C(=O)C2(CCCCC2)N(Cc2ccccc2)C1=S` here?
**A.** Its AC50 is 22.8 µM.

**Q.** For `CCOC(=O)N1C(=O)C2(CCCCC2)N(c2ccc(C)cc2)C1=S`, which AC50 is on record?
**A.** Its AC50 is 8.5 µM and 9.7 µM.

**Q.** With `CC1/C=C/C=C\C=C\C=C\C=C\C=C\C=C\C(O[C@H]2OC(C)C(O)C(N)C2O)CC2OC(O)(CC(O)CC(O)C(O)CCC(O)CC(O)CC(=O)OC(C)C(C)C1O)CC(O)C2C(=O)O` (some centres not stated) as the compound, how does the AC50 read?
**A.** Its AC50 is 0.0301 µM.

**Q.** For `Cc1ccc(N2C(=S)N(C)C(=O)C23CCCCC3)cc1`, which AC50 is on record?
**A.** The AC50 was > 52 µM (inactive).

— PubChem BioAssay AID623897 (Broad Institute, 2012)
